24 compounds from ChEMBL document CHEMBL1128546 (J Med Chem, 1995) can be followed below.

Experiment [1] deals with 5-hydroxytryptamine receptor 1D (Homo sapiens, UniProt P28221). Nature of the experiment: Binding affinity to recombinant human 5-hydroxytryptamine 1D receptor alpha. In a few lines:
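Binding to the cloned human receptor subtype. Values are Ki, given as the mean of one or two independent experiments, each run in duplicate.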

For experiment [2], the species on record is Oryctolagus cuniculus. The experiment is described as follows: The compound was tested for functional activity by measuring the contraction of saphenous vein from New Zealand white rabbit.
The species entered for experiment [3] is Oryctolagus cuniculus. The experiment is described as follows: Maximum vein contraction obtained relative to 5-hydroxytryptamine. It is filed as functional.

Chain of 5-hydroxytryptamine receptor 1D (P28221 whole entry): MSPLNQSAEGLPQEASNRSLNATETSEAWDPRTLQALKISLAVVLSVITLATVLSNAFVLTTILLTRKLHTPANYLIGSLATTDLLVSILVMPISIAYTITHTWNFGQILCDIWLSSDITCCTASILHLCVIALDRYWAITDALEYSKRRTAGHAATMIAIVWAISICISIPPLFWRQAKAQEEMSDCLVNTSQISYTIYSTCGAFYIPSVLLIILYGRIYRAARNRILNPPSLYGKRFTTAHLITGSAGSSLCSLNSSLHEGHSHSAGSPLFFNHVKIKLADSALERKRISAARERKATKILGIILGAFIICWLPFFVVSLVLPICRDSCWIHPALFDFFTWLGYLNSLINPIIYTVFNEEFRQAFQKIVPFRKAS

In the case of `NCCc1c[nH]c2ccc(OCCCCC(=O)N3CCN(c4ccc(N)cc4)CC3)cc12`, the Ki in experiment [1] is 1.4 nM. The compound further returned a pD2 in the experiment listed under Oryctolagus cuniculus [2] of 7.05. The compound further returned a Rel max in the experiment filed under Oryctolagus cuniculus [3] of 0.73.
Taken in the same sequence, the figures for `CS(=O)(=O)NCc1ccc(N2CCN(C(=O)COc3ccc4[nH]cc(CCN)c4c3)CC2)cc1` were 1 nM, 6.92 and 0.88.
For `N#Cc1ccccc1N1CCN(C(=O)COc2ccc3[nH]cc(CCN)c3c2)CC1` the same measures were 0.92 nM, 7.42 and 1.22.
In the experiment listed under Oryctolagus cuniculus [2], `Cc1ccccc1N1CCN(C(=O)COc2ccc3[nH]cc(CCN)c3c2)CC1` displayed a pD2 of 5.86. In the experiment listed under Oryctolagus cuniculus [3], this compound had a Rel max of 1.01.
As for `NCCc1c[nH]c2ccc(OCCCC(=O)N3CCN(c4ccc([N+](=O)[O-])cc4)CC3)cc12`, the inhibition constant (Ki) in experiment [1] came to 1.2 nM. This compound also yielded a pD2 in the experiment filed under Oryctolagus cuniculus [2] of 6.91. Further, the Rel max in the experiment listed under Oryctolagus cuniculus [3] came out at 1.06.
On to `CN(C)S(=O)(=O)Nc1ccc(N2CCN(C(=O)COc3ccc4[nH]cc(CCN)c4c3)CC2)cc1.Cl.O`, for which the inhibitory constant (Ki) in experiment [1] was determined as 0.26 nM. Also, the pD2 in the experiment filed under Oryctolagus cuniculus [2] came to 7.2. The same compound returned a Rel max in the experiment filed under Oryctolagus cuniculus [3] of 0.96.
For `CS(=O)(=O)NCc1ccccc1N1CCN(C(=O)COc2ccc3[nH]cc(CCN)c3c2)CC1` the same measures were 1.8 nM, 6 and 0.93.
Taken in the same sequence, the figures for `NCCc1c[nH]c2ccc(OCCCCCC(=O)N3CCN(c4ccc(N)cc4)CC3)cc12` were 0.38 nM, 8.09 and 0.79.
Turning to `NCCc1c[nH]c2ccc(OCCCCCC(=O)N3CCN(c4ccc([N+](=O)[O-])cc4)CC3)cc12`, the Ki in experiment [1] was 0.34 nM. This compound had a pD2 in the experiment filed under Oryctolagus cuniculus [2] of 7. This compound also returned a Rel max in the experiment filed under Oryctolagus cuniculus [3] of 0.73.
In the case of `NCCc1c[nH]c2ccc(OCC(=O)N3CCN(c4ccc(CN)cc4)CC3)cc12`, in experiment [1], the Ki is 0.93 nM. For the same compound, the pD2 in the experiment filed under Oryctolagus cuniculus [2] stood at 6.8. Moreover, the Rel max in the experiment filed under Oryctolagus cuniculus [3] was 0.92.
Consider `CS(=O)(=O)Nc1ccc(N2CCN(C(=O)COc3ccc4[nH]cc(CCN)c4c3)CC2)cc1`, for which the Ki in experiment [1] came to 0.56 nM. In addition, the pD2 in the experiment filed under Oryctolagus cuniculus [2] was 7.62. This compound also showed a Rel max in the experiment listed under Oryctolagus cuniculus [3] of 1.21.
Regarding `CNS(=O)(=O)Cc1ccc2[nH]cc(CCN(C)C)c2c1`, the pD2 in the experiment listed under Oryctolagus cuniculus [2] is 5.75. Besides, the Rel max in the experiment listed under Oryctolagus cuniculus [3] is given as 1.26.
As for `NCCc1c[nH]c2ccc(OCCCCC(=O)N3CCN(c4ccc([N+](=O)[O-])cc4)CC3)cc12`, the inhibitory constant (Ki) in experiment [1] came to 2.5 nM. The same compound displayed a pD2 in the experiment listed under Oryctolagus cuniculus [2] of 6.74. Also, the Rel max in the experiment listed under Oryctolagus cuniculus [3] was 0.71.
The compound `CS(=O)(=O)Nc1ccc(N2CCN(C(=O)CCCCCOc3ccc4[nH]cc(CCN)c4c3)CC2)cc1` returned a pD2 in the experiment listed under Oryctolagus cuniculus [2] of 8.33. The same compound came in with a Rel max in the experiment filed under Oryctolagus cuniculus [3] of 1.05.
As for `CC(=O)Nc1ccc(N2CCN(C(=O)COc3ccc4[nH]cc(CCN)c4c3)CC2)cc1`, the pD2 in the experiment filed under Oryctolagus cuniculus [2] amounted to 6.67. This compound showed a Rel max in the experiment listed under Oryctolagus cuniculus [3] of 1.01.
With `NCCc1c[nH]c2ccc(OCC(=O)N3CCN(c4ccccc4CN)CC3)cc12`, in experiment [1], the inhibitory constant (Ki) stood at 6.9 nM. In addition, the pD2 in the experiment listed under Oryctolagus cuniculus [2] was 6.52. The compound also yielded a Rel max in the experiment filed under Oryctolagus cuniculus [3] of 0.9.
For the compound `NCCc1c[nH]c2ccc(OCC(=O)N3CCN(c4ccccc4[N+](=O)[O-])CC3)cc12`, the Ki in experiment [1] was 0.58 nM. Further, the pD2 in the experiment listed under Oryctolagus cuniculus [2] is recorded as 6.33. The compound also showed a Rel max in the experiment listed under Oryctolagus cuniculus [3] of 0.87.
`NCCc1c[nH]c2ccc(OCC(=O)N3CCN(c4ccc(N)cc4)CC3)cc12`: the Ki in experiment [1] was 2.92 nM. This compound came in with a pD2 in the experiment filed under Oryctolagus cuniculus [2] of 6.88. For the same compound, the Rel max in the experiment listed under Oryctolagus cuniculus [3] was 0.83.
Turning to `NCCc1c[nH]c2ccc(OCC(=O)N3CCN(c4ccc(NC(=O)c5ccccc5)cc4)CC3)cc12`, the Ki in experiment [1] came to 1.7 nM. For the same compound, in the experiment listed under Oryctolagus cuniculus [2], the pD2 worked out at 7.31. This compound also came in with a Rel max in the experiment listed under Oryctolagus cuniculus [3] of 0.9.
On to `NCCc1c[nH]c2ccc(OCC(=O)N3CCN(c4ccc([N+](=O)[O-])cc4)CC3)cc12`, for which the Ki in experiment [1] is 0.42 nM. For the same compound, in the experiment listed under Oryctolagus cuniculus [2], the pD2 was 6.12. The same compound came in with a Rel max in the experiment filed under Oryctolagus cuniculus [3] of 0.52.
As for `NCCc1c[nH]c2ccc(OCC(=O)N3CCN(c4ccccc4)CC3)cc12`, the inhibition constant (Ki) in experiment [1] was determined as 1.2 nM. The same compound yielded a pD2 in the experiment listed under Oryctolagus cuniculus [2] of 7.63. The Rel max in the experiment filed under Oryctolagus cuniculus [3] worked out at 0.68.
`CN(C)CCc1c[nH]c2ccc(Cn3cncn3)cc12` [RIZATRIPTAN] yielded a pD2 in the experiment listed under Oryctolagus cuniculus [2] of 6.15. The compound also registered a Rel max in the experiment filed under Oryctolagus cuniculus [3] of 1.42.
For `NCCc1c[nH]c2ccc(O)cc12` [SEROTONIN], the Rel max in the experiment listed under Oryctolagus cuniculus [3] was found to be 1.
Consider `CN(C)CCc1c[nH]c2ccc(C[C@H]3COC(=O)N3)cc12` [ZOLMITRIPTAN], for which the Ki in experiment [1] came out at 0.92 nM. The compound also yielded a pD2 in the experiment listed under Oryctolagus cuniculus [2] of 6.13. The compound also showed a Rel max in the experiment filed under Oryctolagus cuniculus [3] of 1.48.

For orientation: Ki means a measure of affinity in units of concentration, obtained from inhibition or displacement.
